Activity calls are given as the source filed them. The rule behind the calls is not given here.
How the values were obtained:
[1] = Glutathione peroxidase-like activity at 10x(E -2) M concentration as NADP+/L/min; assay type: functional
[2] = Glutathione peroxidase-like activity at 10x(E -3) M concentration as NADP+/L/min; assay type: functional
Mus musculus [3] = species: Mus musculus; assay: Glutathione peroxidase-like activity at 10x(E -4) M concentration measured as NADP+/L/min; assay type: functional
[4] = system: Murine-murine hybridoma (mark 3); assay: (§1) Antioxidative property against stable murine-murine hybridoma (Mark 3) cell line; assay type: functional
[5] = Glutathione peroxidase-like activity in relation to Ebselen glutathione peroxidase-like activity; assay type: functional; design: concentration or dose not given beside the values
[6] = Glutathione peroxidase-like activity in relative to Ebselen glutathione peroxidase-like activity; assay type: functional; design: concentration or dose not given beside the values
Method in brief: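 Glutathione peroxidase-like activity by the Paglia and Valentine method. Compound solution (100 µL) was added to phosphate buffer, pH 7, with H2O2 and GSH (1.5 × 10-1 M stock in 0.01 M HCl). NADP+ formation was read at 340 nm and expressed as µmol NADP+/L/min. Blanks checked direct NADPH oxidation by compounds. Ebselen was run as the reference.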

[7] = Glutathione peroxidase-like activity at 10x(E -4) M concentration as NADP+/L/min; traces; assay type: functional
Mus musculus [8] = species: Mus musculus; assay: Antioxidative property against stable murine-murine hybridoma (Mark 3) cell line; fluorescence at 488 nm; assay type: functional, organism-based
Mus musculus [9] = species: Mus musculus; assay: Antioxidative property against stable murine-murine hybridoma (Mark 3) cell line; no effect; assay type: functional, organism-based
[10] = Glutathione peroxidase-like activity at 10x(E -2) M concentration; assay type: functional
Mus musculus [11] = species: Mus musculus; assay: as §1; assay type: functional

| Compound | Activity [1] | Activity [2] | Activity (Mus musculus [3]) | Effective molarity [4] | Activity [5] | Activity [6] | Activity [7] | Effective molarity (Mus musculus [8]) | NE (Mus musculus [9]) | Activity [10] | Effective molarity (Mus musculus [11]) |
| --- | --- | --- | --- | --- | --- | --- | --- | --- | --- | --- | --- |
| VITAMIN E | 20 µM | 33 µM | 15 µM | 1e-10 M l-1 | 2% |  |  |  |  |  |  |
| Cc1nc2ccc3[nH]c4ccccc4c3c2s1 | 93 µM | 29 µM | 20 µM/min |  | 9% |  |  |  |  |  |  |
| O=c1c2ccccc2[se]n1-c1ccccc1 [EBSELEN] | 1050 µM | 111 µM |  | 1e-05 M l-1 |  | 100% |  |  |  |  |  |
| c1ccc2c3c([nH]c2c1)-c1ccsc1SC3 | 75 µM | 71 µM | 44 µM/min | 1e-05 M l-1 |  | 7% |  |  |  |  |  |
| Cn1cnc2c3[nH]c4ccccc4c3ccc21 | 42 µM | 20 µM | 29 µM/min | 1e-05 M l-1 | 4% |  |  |  |  |  |  |
| CCOC(=O)c1cc2ccc3c(c4ccccc4n3C)c2s1 |  |  |  | 0.0001 M l-1 | 11% |  |  |  |  |  |  |
| COc1ccc2[nH]c3c(ccc4ccsc43)c2c1 | 60 µM | 22 µM | 4 µM/min |  | 6% |  |  |  |  |  |  |
| CCOC(=O)c1c2[nH]c3ccc(OC)cc3c2cc2nc(C)sc12 | 215 µM | 58 µM | 40 µM/min | 1e-05 M l-1 | 21% |  |  |  |  |  |  |
| CCOC(=O)c1cc2ccc3c(c4ccccc4n3C)c2o1 | 53 µM | 15 µM | 33 µM/min | 0.0001 M l-1 | 5% |  |  |  |  |  |  |
| CCOC(=O)c1sc(SC)c2c1ccc1c3ccccc3[nH]c12 | 133 µM | 38 µM |  |  | 13% |  | traces | fluorescence at 488 nm |  |  |  |
| COC(=O)c1cc2ccc3c(c4ccccc4n3C)c2[se]1 | 104 µM | 31 µM | 29 µM/min | 1e-05 M l-1 |  | 10% |  |  |  |  |  |
| CCOC(=O)c1c2[nH]c3ccccc3c2cc2nc(C)sc12 | 506 µM | 46 µM | 33 µM/min | 1e-05 M l-1 | 48% |  |  |  |  |  |  |
| c1ccc2c(c1)[nH]c1c2ccc2[se]nnc21 | 51 µM | 31 µM | 20 µM/min |  |  | 5% |  |  | inactive |  |  |
| COc1ccc2[nH]c3c4ccsc4ccc3c2c1 | 47 µM | 20 µM | 13 µM/min | 1e-06 M l-1 | 4% |  |  |  |  |  |  |
| CS(=O)(=O)n1c2ccccc2c2c3nn[se]c3ccc21 | 46 µM | 33 µM | 29 µM/min | 0.0001 M l-1 |  | 4% |  |  |  |  |  |
| CCOC(=O)c1sc(SC)c2c1ccc1c3cc(OC)ccc3[nH]c12 | 151 µM | 9 µM | 26 µM/min |  | 14% |  |  |  |  |  |  |
| COc1ccc2[nH]c3ccc4nc(C)sc4c3c2c1 |  | 35 µM | 33 µM/min |  | 6% |  |  |  |  | 64 µM |  |
| c1ccc2c(c1)[nH]c1c3ccsc3ccc21 | 60 µM | 25 µM | 26 µM/min | 1e-05 M l-1 |  | 6% |  |  |  |  |  |
| COc1cccc2c1C(=O)c1[nH]c3ccccc3c1-2 | 369 µM | 29 µM | 20 µM/min |  | 35% |  |  |  |  |  | 1e-06 M l-1 |
| CS(=O)(=O)n1c2c(c3ccccc31)-c1nn[se]c1CC2 | 140 µM | 33 µM | 31 µM/min | 0 M l-1 |  | 13% |  |  |  |  |  |
| COc1ccc2[nH]c3c(c2c1)-c1cccc(OC)c1C3=O | 58 µM | 26 µM | 11 µM/min | 1e-05 M l-1 | 6% |  |  |  |  |  |  |
| CS(=O)(=O)n1c2c(c3ccccc31)CCc1[se]nnc1-2 | 246 µM | 31 µM | 18 µM/min | 0.0001 M l-1 |  | 23% |  |  |  |  |  |
| c1ccc2c(c1)[nH]c1c2ccc2ccsc21 | 25 µM | 20 µM | 27 µM/min | 1e-05 M l-1 |  | 2% |  |  |  |  |  |

From ChEMBL document CHEMBL1132931, “Screening of new antioxidant molecules using flow cytometry” (2000)
